Assay results collected from several papers.
Lines come from different studies, so protocols differ.
CYP2D6: Cytochrome P450 2D6 (CYP2D6, Homo sapiens, UniProt P10635)
Dihydroorotate dehydrogenase (quinone), mitochondrial: Dihydroorotate dehydrogenase (quinone), mitochondrial (Rattus norvegicus, UniProt Q63707)

SMILES | target | assay | system | setting | endpoint | result
COc1cc(O)c2c(c1)C(=O)c1cc(C)cc(O)c1C2=O | CYP2D6 | enzyme activity, inhibitor | human, liver microsomes | pH 7.4 | Ki | 8.66 µM
Cn1nc2c(=O)n(C3CC3)ncc2c1[C@](N)(c1ccc(C(F)(F)F)c(Cl)c1)C1CC1 | Dihydroorotate dehydrogenase (quinone), mitochondrial | enzyme activity, inhibitor, absorbance | – | – | IC50 | 6.2 µM
Cc1ccc(C(=O)Nc2ccc(CN3CCN(C)CC3)c(C(F)(F)F)c2)cc1C#Cc1cnc2cccnn12 | Calmodulin-domain protein kinase 1, putative (Cryptosporidium parvum, UniProt A3FQ16) | enzyme activity, inhibitor | – | – | IC50 | > 1 µM
C=C(F)C(=O)N1CCN(c2nc(OC[C@@H]3CCCN3C)nc3c2CCN(c2cccc4cccc(Cl)c24)C3)C[C@@H]1CC#N | CYP2D6 | enzyme activity, inhibitor | human, liver microsomes | – | Ki | 26.4 µM
Cc1ccc2[nH]c(=O)c(CNC3CCCCC3)cc2c1 | Alpha-1B adrenergic receptor (ADRA1B, Homo sapiens, UniProt P35368) | ligand displacement in cells | – | – | Ki | 0.155 µM
Cn1nc2c(=O)n(C3CC3)ncc2c1[C@](O)(c1cnc(C(F)(F)F)c(Cl)c1)C(F)(F)F | Dihydroorotate dehydrogenase (quinone), mitochondrial | enzyme activity, inhibitor, absorbance | – | – | IC50 | > 30 µM
CCNC(=O)/C=C/c1cccc(Br)c1 | Sodium-dependent neutral amino acid transporter B(0)AT1 (SLC6A19, Homo sapiens, UniProt Q695T7) | transporter uptake, inhibitor, radiometric | – | – | IC50 | 0.84 µM
Cc1nn(CCc2ccccc2)c2ncc(C(=O)NCc3cccnc3)c(Cl)c12 | Prolyl endopeptidase (PREP, Homo sapiens, UniProt P48147) | enzyme activity, inhibitor, fluorescence | – | – | IC50 | 14 µM
Nc1ccccc1NC(=O)c1ccc(CNc2ccc(NC3=C(Cl)C(=O)c4cccnc4C3=O)cc2)cc1 | Histone deacetylase 3 (HDAC3, Homo sapiens, UniProt O15379) | enzyme activity, inhibitor | – | – | IC50 | 0.716 µM
C[C@@H]1CN(c2ccc(-c3cc(C(=O)NCCCNC(=O)/C=C/c4[nH]cc(C(=O)N[C@@H](CC(N)=O)c5ccc(F)c(Cl)c5)c4-c4ccc(Cl)cc4F)ccc3F)cc2NC(=O)c2c[nH]c(=O)cc2C(F)(F)F)C[C@H](C)N1C | DDB1- and CUL4-associated factor 1 (DCAF1, Homo sapiens, UniProt Q9Y4B6) | binding, SPR | – | – | Kd | 0.0152 µM
O=C1CCC(=O)N1Cc1cc2nccc(-c3cc(Cl)cc4c3N([C@@H]3CNC5(CCC5)C3)CCC4)c2s1 | Ubiquitin carboxyl-terminal hydrolase 7 (USP7, Homo sapiens, UniProt Q93009) | binding, SPR | – | – | Kd | 0.0001 µM
Cn1nc2c(=O)n(C3CC3)ccc2c1[C@](O)(c1cnc(C(F)(F)F)c(Cl)c1)C(F)(F)F | Dihydroorotate dehydrogenase (quinone), mitochondrial | enzyme activity, inhibitor, absorbance | – | – | IC50 | 16 µM
